# From ChEMBL document CHEMBL4689842, “EUbOPEN Chemogenomics Library wave 1” (2021)
# System: HEK-293T
# Test: Multiplex assay against HEK293T;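 for Population Tubulin-Different-Phenotype (%): share of the cells with healthy nuclei that show this phenotype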
# Assay type: toxicity, cell-based
# Conditions: human
# How it was run: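 At seeding, live cells were stained with Hoechst33342, BioTracker Green Microtubule Cytoskeleton Dye, MitoTracker Red and Annexin V Alexa Fluor 680. After compound addition they were imaged on a CQ1 microscope at 37°C and 5% CO2, and CellPathfinder machine-learning gating sorted them into Hoechst high-intensity objects or normal cells, with normal cells further split into healthy, pyknosed or fragmented nuclei and pyknosed cells into mitotic or apoptotic. Tubulin, mitochondrial-mass and membrane-permeability phenotypes are given as per cents of cells with healthy nuclei.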
# [1] = 12 h, 1 µM, compound concentration 1 uM, replicate 1
# [2] = 12 h, 1 µM, compound concentration 1 uM, replicate 2
# [3] = 12 h, 10 µM, compound concentration 10 uM, replicate 1
# [4] = 12 h, 10 µM, compound concentration 10 uM, replicate 2
# [5] = 24 h, 1 µM, compound concentration 1 uM, replicate 1
# [6] = 24 h, 1 µM, compound concentration 1 uM, replicate 2
# [7] = 24 h, 10 µM, compound concentration 10 uM, replicate 1
# [8] = 24 h, 10 µM, compound concentration 10 uM, replicate 2
smiles,measurement,setting,value
NC(=O)c1cccc(-c2cc(Nc3ccc(OC(F)(F)F)cc3)ncn2)c1,Population Apoptotic (%),[1],23%
same,Population Fragmented Nuclei (%),[1],12%
same,Population Healthy Nuclei (%),[1],75%
same,Population Hoechst High Intensity Objects (%),[1],7%
same,Population Membrane Permeable-Phenotype (%),[1],4%
same,Population Mitochondria Different-Phenotype (%),[1],5%
same,Population Mitotic Cells (%),[1],76%
same,Population Normal (%),[1],92%
same,Population Pyknosed Nuclei (%),[1],12%
same,Population Tubulin-Different-Phenotype (%),[1],3%
same,Total Cell Count,[1],801
same,Population Apoptotic (%),[2],9%
same,Population Fragmented Nuclei (%),[2],7%
same,Population Healthy Nuclei (%),[2],88%
same,Population Hoechst High Intensity Objects (%),[2],1%
same,Population Membrane Permeable-Phenotype (%),[2],0%
same,Population Mitochondria Different-Phenotype (%),[2],10%
same,Population Mitotic Cells (%),[2],90%
same,Population Normal (%),[2],98%
same,Population Pyknosed Nuclei (%),[2],4%
same,Population Tubulin-Different-Phenotype (%),[2],5%
same,Total Cell Count,[2],1607
same,Population Apoptotic (%),[3],18%
same,Population Fragmented Nuclei (%),[3],15%
same,Population Healthy Nuclei (%),[3],54%
same,Population Hoechst High Intensity Objects (%),[3],17%
same,Population Membrane Permeable-Phenotype (%),[3],4%
same,Population Mitochondria Different-Phenotype (%),[3],4%
same,Population Mitotic Cells (%),[3],81%
same,Population Normal (%),[3],82%
same,Population Pyknosed Nuclei (%),[3],29%
same,Population Tubulin-Different-Phenotype (%),[3],4%
same,Total Cell Count,[3],597
same,Population Apoptotic (%),[4],24%
same,Population Fragmented Nuclei (%),[4],4%
same,Population Healthy Nuclei (%),[4],89%
same,Population Hoechst High Intensity Objects (%),[4],2%
same,Population Membrane Permeable-Phenotype (%),[4],0%
same,Population Mitochondria Different-Phenotype (%),[4],14%
same,Population Mitotic Cells (%),[4],75%
same,Population Normal (%),[4],97%
same,Population Pyknosed Nuclei (%),[4],6%
same,Population Tubulin-Different-Phenotype (%),[4],6%
same,Total Cell Count,[4],1186
same,Population Apoptotic (%),[5],22%
same,Population Fragmented Nuclei (%),[5],12%
same,Population Healthy Nuclei (%),[5],81%
same,Population Hoechst High Intensity Objects (%),[5],4%
same,Population Membrane Permeable-Phenotype (%),[5],7%
same,Population Mitochondria Different-Phenotype (%),[5],3%
same,Population Mitotic Cells (%),[5],77%
same,Population Normal (%),[5],95%
same,Population Pyknosed Nuclei (%),[5],5%
same,Population Tubulin-Different-Phenotype (%),[5],4%
same,Total Cell Count,[5],1111
same,Population Apoptotic (%),[6],3%
same,Population Fragmented Nuclei (%),[6],23%
same,Population Healthy Nuclei (%),[6],74%
same,Population Hoechst High Intensity Objects (%),[6],3%
same,Population Membrane Permeable-Phenotype (%),[6],4%
same,Population Mitochondria Different-Phenotype (%),[6],2%
same,Population Mitotic Cells (%),[6],96%
same,Population Normal (%),[6],96%
same,Population Pyknosed Nuclei (%),[6],2%
same,Population Tubulin-Different-Phenotype (%),[6],6%
same,Total Cell Count,[6],2709
same,Population Apoptotic (%),[7],17%
same,Population Fragmented Nuclei (%),[7],16%
same,Population Healthy Nuclei (%),[7],66%
same,Population Hoechst High Intensity Objects (%),[7],11%
same,Population Membrane Permeable-Phenotype (%),[7],3%
same,Population Mitochondria Different-Phenotype (%),[7],4%
same,Population Mitotic Cells (%),[7],82%
same,Population Normal (%),[7],88%
same,Population Pyknosed Nuclei (%),[7],17%
same,Population Tubulin-Different-Phenotype (%),[7],6%
same,Total Cell Count,[7],593
same,Population Apoptotic (%),[8],4%
same,Population Fragmented Nuclei (%),[8],9%
same,Population Healthy Nuclei (%),[8],85%
same,Population Hoechst High Intensity Objects (%),[8],3%
same,Population Membrane Permeable-Phenotype (%),[8],1%
same,Population Mitochondria Different-Phenotype (%),[8],6%
same,Population Mitotic Cells (%),[8],95%
same,Population Normal (%),[8],96%
same,Population Pyknosed Nuclei (%),[8],4%
same,Population Tubulin-Different-Phenotype (%),[8],11%
same,Total Cell Count,[8],1486
